We go through 97 compounds from ChEMBL document CHEMBL4513216, “Probing the Open Global Health Chemical Diversity Library for Multistage-Active Starting Points for Next-Generation Antimalarials” (ACS Infect Dis, 2020).

This series in a line: Toxicity liver stage against HepG2, at 10uM. The format is cell-based. More on the design: test concentration 10 uM, cell line HepG2-A16-CD81EGFP. The settings on record: human, HepG2-A16-CD81EGFP cells; read-out: INHIBITION
The procedure, abridged:
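Uninfected HepG2-A16-CD81EGFP cells, 3 × 10^3 per well, 1536-well, plated on prespotted compound at 10 μM final, parasite-free screening media added to match infected plates; puromycin 10 μM positive, DMSO 0.5% negative; run in parallel with 48 h PbLuc assay at 37 °C, 5% CO2; viability by CellTiter-Glo luminescence, normalized to controls.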
For the compound `COc1ccccc1Cc1nnc(SCCS(C)(=O)=O)o1`, the cytotoxicity at 10 µM amounted to 5.89%.
Consider `Cc1cc(N(Cc2cccs2)C2CC2)n2nc(C(F)(F)F)nc2n1`, for which the cytotoxicity at 10 µM was -2.1%.
For `CC(=O)N1CCc2c(nc(N(C)C)nc2N(C)CCC2CCCCO2)C1` (configuration not stated), the cytotoxicity at 10 µM was -7.97%.
For `CCn1c(CN2CCOC(Cn3cccn3)C2)nc2c(F)cccc21` (configuration not stated), the cytotoxicity at 10 µM was -3.43%.
With `O=C(c1cnc(NCCC2CCCO2)c(Cl)c1)N1CCOCC1` (configuration not stated), the cytotoxicity at 10 µM came out at 7.74%.
For the compound `CC(C)(C)NC(=O)C1CSCN1S(=O)(=O)c1ccccc1S(C)(=O)=O` (configuration not stated), the cytotoxicity at 10 µM is -4.04%.
`CN(CCc1cnn(C)c1)C(=O)C1COc2ccccc2C1` (configuration not stated): the cytotoxicity at 10 µM came out at 1.33%.
For `Cc1cccc(C(=O)N(CC(=O)O)CC(C)C)c1`, the cytotoxicity at 10 µM was -14.3%.
With `Cc1sc(N)nc1-c1ccc(Cl)cc1`, the cytotoxicity at 10 µM is -2.75%.
As to `CN(C)c1cc(C2CCN(C(=O)c3cnn(C)c3)CC2)ccn1`, the cytotoxicity at 10 µM was 0.075%.
For `Cc1nonc1CN(C)Cc1cnn(-c2ccc(Cl)cc2)c1`, the cytotoxicity at 10 µM was -16.3%.
On to `COc1ccc(C(=O)N2C[C@@H]3CC[C@H]2CN(C)C3)cc1Cl`, for which the cytotoxicity at 10 µM is 5.79%.
Under `CN(Cc1cn2c(n1)CN(C(=O)C1CCOCC1)CC2)Cc1ccco1` stands -1.46%.
`Cc1ccccc1SC1CCN(C(=O)CCCS(N)(=O)=O)CC1`: the cytotoxicity at 10 µM is -7.76%.
For `CCN(Cc1nc(COC)no1)Cc1ccccc1OCC(=O)O`, the cytotoxicity at 10 µM is -51.6%.
For `CNCC(=O)Nc1cccc(-c2cnc(NCCO)nc2)c1`, the cytotoxicity at 10 µM was -6.94%.
`CC(C)c1cc(NC(CCO)c2ccccc2)n2nccc2n1` (configuration not stated): the cytotoxicity at 10 µM is -45.4%.
Under `Cc1ccc(CN2CCN(C3CSCCSC3)CC2CCO)o1` (configuration not stated) stands -8.51%; under `Cc1noc(C)c1CN(C)CC(=O)N1CCc2sccc2C1`, -19.4%.
On to `Cc1ccc(OCCSC2=NCCN2)cc1`, for which the cytotoxicity at 10 µM was -2.01%.
Under `CCNc1cc2c(nn1)CCN(C(=O)c1ccc(-n3cccn3)nc1)C2` stands 5.05%.
In the case of `O=C1NCCCCC1NCc1csc(-c2ccc(F)cc2)n1` (configuration not stated), the cytotoxicity at 10 µM is -13.5%.
Consider `CCn1cc(C2=CCN(CCCOc3ccccc3)CC2)cn1`, for which the cytotoxicity at 10 µM was -9.98%.
On to `COc1cccc(CC(=O)N2CCC(c3ccn4nccc4n3)CC2)c1`, for which the cytotoxicity at 10 µM was -3.79%.
On to `CCc1nnc2n1CCN(C(=O)c1cnc3ccccc3n1)C2`, for which the cytotoxicity at 10 µM is -7.7%.
Turning to `CCn1cc(N)c(-c2nnc3n2CCCC3)n1`, the cytotoxicity at 10 µM is -8.72%.
Consider `CO[C@@H]1CC[C@H]2[C@H]1OCCN2Cc1ccc(F)c(F)c1`, for which the cytotoxicity at 10 µM came out at 4.33%.
Under `COCC1CCN(C(=O)c2cn(Cc3cccc(C(F)(F)F)c3)nn2)C1` (configuration not stated) stands -0.695%.
For `Cc1noc(C)c1C(=O)N1CCCC1c1c(C)nn(C)c1C` (configuration not stated), the cytotoxicity at 10 µM was -5.68%.
Consider `O=C(N[C@@H]1CCN(c2nc3ccccc3o2)C[C@H]1O)c1cnccn1`, for which the cytotoxicity at 10 µM is 3.52%.
Under `CC(NC(=O)NCCCN(C(C)C)S(C)(=O)=O)c1ccncc1` (configuration not stated) stands -14.9%; under `Cc1cc(C)c2c(N3CCC(O)(Cn4ccnc4)CC3)ncnc2n1`, -3.28%; under `CC(NC(=O)CNCCn1cccn1)c1ccc2c(c1)CCCC2` (configuration not stated), -11.4%.
Turning to `O=C(NCCc1cccs1)NC1CCN(c2ncccn2)CC1`, the cytotoxicity at 10 µM is -141%.
In the case of `CCCc1ccc2oc(C(=O)N3CCCN(C)CC3)c(C)c2c1`, the cytotoxicity at 10 µM is -8.3%.
Under `Cn1cc(S(=O)(=O)N2CCN(S(=O)(=O)c3ccc(Br)s3)CC2)cn1` stands 11.8%.
On to `COCc1csc(NC(=O)N2CCC(Cc3cnn(C)c3)C2)n1` (configuration not stated), for which the cytotoxicity at 10 µM was 3.13%.
Under `COCC(=O)N[C@H](C)c1onc(-c2ccccc2)c1C(=O)O` stands 0.179%; under `CC(=O)c1ccc(CNC(=O)c2c(C)cc(C)cc2C)nc1C`, 9.31%; under `COCCCNC(=O)N1CCN(C(=O)c2nsc3ccc(C)cc23)CC1`, 12.3%.
As to `O=C(O)c1cc2c(nc1-c1ccoc1)CCN(Cc1ccco1)CC2`, the cytotoxicity at 10 µM is -78.9%.
As to `COc1ccc(C[C@H]2CN(C(=O)c3cscn3)CC[C@@H]2OC)cc1`, the cytotoxicity at 10 µM came out at 7.71%.
For `CC(C)NC(=O)C1(Cc2ccccc2-c2cccs2)CCNC1` (configuration not stated), the cytotoxicity at 10 µM was -42%.
Regarding `Cc1cccnc1CN1CCN(C(=O)CCn2ccccc2=O)CC1`, the cytotoxicity at 10 µM is 3.34%.
Take `CCC(NC(=O)CN(C)Cc1ccc(C)o1)c1ccc(Br)cc1` (configuration not stated): the cytotoxicity at 10 µM was 35.5%.
For the compound `CC(NC(=O)N1CCc2ccccc2C1)c1nncn1C` (configuration not stated), the cytotoxicity at 10 µM is -6.98%.
For the compound `CCc1nc(C2CCCN2CCC(=O)N2CCc3ccccc32)no1` (configuration not stated), the cytotoxicity at 10 µM was -23.7%.
Consider `Cc1noc([C@H]2CC[C@@H]3[C@@H](CCN3S(=O)(=O)C3CC3)O2)n1`, for which the cytotoxicity at 10 µM is -1.98%.
As to `Fc1cc(Cl)cnc1N1CCCC(c2nccn2Cc2ccccn2)C1` (configuration not stated), the cytotoxicity at 10 µM is -3.54%.
Under `Cn1cnnc1CCNC(=O)c1ccccc1OC1CCC1` stands -2.94%; under `O=C(N[C@@H]1CCNC[C@H]1O)c1ccc(F)c(Cl)c1`, -11.1%; under `CN1C(=O)CO[C@H](c2ccc(NC(=O)Nc3ccccc3)cc2)[C@H]1CO`, -1.63%.
In the case of `COCC(=O)N1CCN(S(=O)(=O)c2cccs2)[C@H]2CS(=O)(=O)C[C@H]21`, the cytotoxicity at 10 µM was determined as 1.44%.
On to `O=C(c1cncc(N2CCC3(CCCNC3)C2)n1)N1CCCC1` (configuration not stated), for which the cytotoxicity at 10 µM is -4.15%.
Take `COc1cc(C(=O)Nc2cn[nH]c2)ccc1C`: the cytotoxicity at 10 µM was -7.33%.
As to `Cc1cc(C)cc(S(=O)(=O)NCC2CNCCOC2)c1` (configuration not stated), the cytotoxicity at 10 µM was -1.86%.
Take `Cc1noc(C)c1CN1CCC2(COCc3cnc(N(C)C)nc32)C1` (configuration not stated): the cytotoxicity at 10 µM came out at 9.93%.
Consider `CCCOCC(=O)N1CCc2nc(NC)nc(C(=O)N3CCCC3)c2C1`, for which the cytotoxicity at 10 µM is -109%.
For the compound `COc1ccccc1N1CCN(C(=O)CCn2ccnc2C)CC1(C)C`, the cytotoxicity at 10 µM was -26.7%.
Consider `CCOc1ccc(C(=O)NC2CC2)cc1C`, for which the cytotoxicity at 10 µM was found to be 8%.
Under `c1ccc(Cc2cccc(C3CCCN3C3CCOCC3)n2)cc1` (configuration not stated) stands 1.62%; under `COC(=O)c1cccc(CNC(=O)c2cc(C(C)C)n(C)n2)c1`, -3.26%.
On to `CCCn1nnnc1CSc1nccn1Cc1ccccn1`, for which the cytotoxicity at 10 µM turned out to be 6.24%.
On to `c1cncc(COCc2nnn3c2CN(Cc2ccsc2)CC3)c1`, for which the cytotoxicity at 10 µM was 6.4%.
Consider `O=C(NCc1ccc2c(c1)OCO2)c1ccc(N2CCCCC2)nn1`, for which the cytotoxicity at 10 µM was -9.7%.
Under `CN(C)C(CNC(=O)c1ccnc(-n2cncn2)c1)c1ccccc1` (configuration not stated) stands -130%; under `CN1N=C(C(=O)Nc2cc(F)ccc2OCC2CCCO2)CCC1=O` (configuration not stated), -8%; under `CN(C)C(=O)c1ccc(C2CCCN2C(=O)c2cccc3c2OCC3)s1` (configuration not stated), 4.1%.
In the case of `Cc1cc(CN(C)C(=O)NC(C)Cc2ccco2)no1` (configuration not stated), the cytotoxicity at 10 µM came out at 6.62%.
Under `Cc1ccc(S(=O)(=O)NC2CCC(=O)NC2)cc1Br` (configuration not stated) stands -2.38%.
Under `COc1ccc(-n2cc3nc(N4CCCC4)[nH]cc-3c2=O)cc1Cl` stands 11.6%; under `COCC(=O)NC1CCN(c2cccc(OC(F)(F)F)c2)C1=O` (configuration not stated), -3.17%.
Under `CCCS(=O)(=O)NCc1cccnc1OCc1ccccc1` stands 13%; under `Cc1cc(N[C@H]2CN(CC(C)(C)N3CCOCC3)C[C@@H]2C2CC2)ncn1`, 2.03%; under `CS(=O)(=O)CCCNC1(c2cccc(F)c2)CC1`, -3.39%.
`c1cnc(N2CCO[C@@H]3CN(Cc4ccoc4)C[C@@H]3C2)nc1`: the cytotoxicity at 10 µM was -1.36%.
For `CCN(CC)CCCN1CCN(c2nc(C)cnc2C)CC1`, the cytotoxicity at 10 µM was -31%.
Regarding `O=C1C[C@H]2[C@@H](CCN2C(=O)c2ccoc2)N1CCN1CCOCC1`, the cytotoxicity at 10 µM was -5.26%.
Consider `CC1CN(C)c2ccccc2CN1C(=O)c1cc[nH]c(=O)c1` (configuration not stated), for which the cytotoxicity at 10 µM worked out at 4.96%.
On to `Cc1cc(C)n(CC2CCCN2C(=O)c2cncnc2C)n1` (configuration not stated), for which the cytotoxicity at 10 µM was -2.98%.
Turning to `O=C(C1CCOC1)N1C[C@H]2CN(Cc3cccc(F)c3)C(=O)[C@H]2C1` (some centres not stated), the cytotoxicity at 10 µM was -106%.
Under `CCN(Cc1ccc(Cl)c(Cl)c1)C(=O)CCn1cncn1` stands 9.87%; under `CC(C)(C)CC(=O)NC(C)(C(N)=O)c1cccc(Cl)c1` (configuration not stated), 11.5%; under `Cc1ccc(CCC(=O)N(C)CCN2CCOCC2)c(C)c1`, -4.51%.
Under `Cc1cc2c(cc1NC(=O)NCC(C)C)OCO2` stands 1.01%; under `CCc1ncc(CN(C)C(=O)Nc2cccnc2N2CCCC2)s1`, -8.43%; under `CCCNC(=O)c1cccc2ncccc12`, -50.3%.
In the case of `O=C(c1ccc(N2CCCC2)nn1)N1CCCc2ccc(F)cc21`, the cytotoxicity at 10 µM is -1.7%.
Under `CNC(=O)c1nc(Cn2ncc3ccccc3c2=O)no1` stands 6.6%; under `COc1cc(CNCc2c(C)nn(C)c2N(C)C)ccc1C`, -9.16%.
On to `CC(=O)N1CCN(C)CC(COCc2ccccc2)C1` (configuration not stated), for which the cytotoxicity at 10 µM was -4.79%.
For `O=C(O)C1(Cc2cccc(-c3ccc(F)cc3)c2)CCOCC1`, the cytotoxicity at 10 µM was -24.1%.
Under `Cc1ccccc1CSc1nc(N)cc(N2CCCC(O)C2)n1` (configuration not stated) stands -6.52%.
`O=C(CCc1ccc(Cl)cc1)NC1CCN(c2cccc(F)c2)CC1`: the cytotoxicity at 10 µM is -5.99%.
On to `CCc1ccc2nc(NCC(O)CO)cc(C)c2c1` (configuration not stated), for which the cytotoxicity at 10 µM is -15.4%.
Under `CC(C)OCCN1CCC(C(=O)c2cc(F)ccc2F)CC1` stands -8.63%.
As for `Cc1noc(C)c1CCCNC(=O)C1CCN(C(=O)C2CCC2)CC1`, the cytotoxicity at 10 µM is 3.72%.
